Results on 12 compounds are retold here after ChEMBL document CHEMBL1128450, “Mononucleoside phosphotriester derivatives with S-acyl-2-thioethyl bioreversible phosphate-protecting groups: intracellular delivery of 3'-azido-2',3'-dideoxythymidine 5'-monophosphate” (J Med Chem, 1995).

The subject of data set [1] is CEM/TK- (Homo sapiens). Nature of the data set: Antiviral activity in CEM/TK cell line infected with HIV-1 and Concentration required to inhibit the replication of HIV-1 by 50% was determined.
Data set [2] in a line: Selectivity Index measured as the ratio of CC50(CEM-SS) to EC50(CEM-SS). The class given is functional.
Data set [3] in a line: Selectivity Index measured as the ratio of CC50(CEM/TK) to EC50(CEM/TK). The class given is functional.
In data set [4] the test system is MT4. Nature of the data set: Antiviral activity in MT-4 cell line infected with HIV-1 and Concentration required to inhibit the replication of HIV-1 by 50% was determined. Conditions: Homo sapiens. It is filed as functional, cell-based. An outline of the steps:
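HIV-1 IIIB at 50 TCID50 adsorbed to MT-4 cells for 30 min, followed by two washes and 5 days of culture with graded compound concentrations. Protection from virus-induced cytopathogenicity was read by MTT reduction to formazan. EC50 was taken from a median effect plot, averaging at least three separate experiments.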

Data set [5] has as its system CEM/TK- (Homo sapiens). Nature of the data set: Antiviral activity in CEM/TK cell line infected with HIV-1 and cytotoxic concentration required to reduce the viability of uninfected cells by 50%.
Data set [6] deals with CEM-SS. As to the kind of experiment: Antiviral activity in CEM-SS cell line infected with HIV-1 and Concentration required to inhibit the replication of HIV-1 by 50% was determined. The class given is functional, cell-based. Conditions: Homo sapiens. An outline of the steps:
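Cells infected with HIV-LAI at 100 TCID50 for 30 min, washed twice, then cultured with a range of compound concentrations for 5 days (6 days for CEM/TK⁻). Virus production was read as reverse transcriptase activity in the culture supernatant. EC50 was taken from a median effect plot of the dose–effect data, averaging at least three separate experiments.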

The subject of data set [7] is MT4. As to the kind of experiment: Antiviral activity in MT-4 cell line infected with HIV-1 and cytotoxic concentration required to reduce the viability of uninfected cells by 50%. It is filed as functional. The note with it: Homo sapiens. The method in brief: (§1)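 Uninfected cells were exposed to compound for 5 days, and viability was read by colorimetric MTT test. Values average at least three separate experiments.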

Data set [8] relates to CEM-SS. As to the kind of experiment: Antiviral activity in CEM-SS cell line infected with HIV-1 and cytotoxic concentration required to reduce the viability of uninfected cells by 50%. The class given is functional. The note with it: Homo sapiens. The method in brief: as §1
Data set [9] is described as follows: Half life evaluated in Total Cell Extract(TCE). Conditions: for half-life: total cell extract (TCE). It is filed as ADME. An outline of the steps: (§2)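 Compounds at 5 × 10⁻⁵ M initial were incubated at 37 °C in total cell extract from CEM-SS cells. Crude aliquots were analysed by on-line precolumn-cleaning HPLC, with and without ion-pairing reagent, on a C18 column using an ammonium acetate/acetonitrile gradient, with areas read at 266 nm. Half-lives came from pseudo-first-order rate constants fitted to kinetic models by exponential regression.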

Data set [10] in a line: Half life evaluated in Culture Medium(CM). It is filed as ADME. Conditions: for half-life: culture medium (CM). The method in brief:
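Compounds at 5 × 10⁻⁵ M initial were incubated at 37 °C in RPMI 1640 with 10% heat-inactivated fetal calf serum. Crude aliquots were analysed by on-line ISRP precolumn-cleaning HPLC, with and without tetrabutylammonium ion-pairing, on a C18 column using an ammonium acetate pH 6.0/acetonitrile gradient. Species were quantified from peak areas at 266 nm. Half-lives were derived from pseudo-first-order rate constants fitted by mono- or polyexponential regression.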

A short description of data set [11]: Half life evaluated in Total Cell Extract(TCE) for determination 2. The class given is ADME. The method in brief: as §2
The nature of data set [12]: Half life evaluated in Total Cell Extract(TCE) for determination 3. The class given is ADME. The method in brief: as §2
The nature of data set [13]: Half life evaluated in Total Cell Extract(TCE) for determination 1. It is filed as ADME. The method in brief: as §2

“And” between values parts separate entries of the source, which are not always exact repeats. Equal entries are not always repeated. A value given as a limit tells only on which side of the number the result lay.

The term EC50 denotes the concentration giving half of the maximal effect. A high value points to lower potency in that assay. In general, CC50 refers to the concentration at which the toxic effect on the cells reaches its halfway point. A higher CC50 goes with lower toxicity to the cells. On to `Cc1cn(C2CC(N=[N+]=[N-])C(COP(=O)(OCOC(=O)C(C)(C)C)OCOC(=O)C(C)(C)C)O2)c(=O)[nH]c1=O` (centres undefined), for which the EC50 was determined as 0.255 µM in [1], 0.052 µM in data set [4] and 0.077 µM in [6]. Besides, the Selectivity index in [2] amounted to 860; in data set [3], 250. The CC50 in [5] was 65.5 µM; in [7], 59 µM; in data set [8], 67 µM.
With `Cc1cn([C@H]2C[C@H](N=[N+]=[N-])[C@@H](CO)O2)c(=O)[nH]c1=O` [ZIDOVUDINE], the EC50 in data set [1] was more than 100 µM; in [4] it was 0.017 µM; in [6], 0.006 µM. In addition, in data set [2], the Selectivity index was more than 17300. The values for the CC50 in [5], in data set [7] and in data set [8] were more than 100 µM, 75 µM and more than 100 µM, respectively.
Consider `Cc1cn(C2CC(N=[N+]=[N-])C(COP(=O)(OCCSSCCO)OCCSSCCO)O2)c(=O)[nH]c1=O` (centres undefined), for which the EC50 in data set [1] was determined as 0.55 µM; in data set [4] it was 0.054 µM; in data set [6] it was 0.023 µM. Moreover, the Selectivity index was more than 4300 in [2] and more than 180 in data set [3]. Also, the CC50 in data set [5], in data set [7] and in data set [8] was more than 100 µM each time.
One may read the half-life as the time needed for the level to fall by half in the phase considered. Lower therefore signals fast loss. As for `CC(=O)SCCOP(=O)(OCCSC(C)=O)OCC1OC(n2cc(C)c(=O)[nH]c2=O)CC1N=[N+]=[N-]` (centres undefined), the EC50 worked out at 0.049 µM in [1], 0.05 µM in [4] and 0.022 µM in [6]. Further, the Selectivity index in data set [2] is 4300; in data set [3], more than 2050. Also, the half-life in data set [9] was less than 0.0833 h; in data set [10], 9 h. Moreover, the cytotoxic concentration (CC50) is more than 100 µM in [5], 67 µM in data set [7] and 93 µM in [8].
In the case of `Cc1cn(C2CC(N=[N+]=[N-])C(COP(=O)(O)OCCSC(=O)C(C)(C)C)O2)c(=O)[nH]c1=O` (centres undefined), the half-life is 7.2 h in data set [9] and 21.3 h in data set [10].
On to `Cc1cn(C2CC(N=[N+]=[N-])C(COP(=O)(OCCSC(=O)C(C)C)OCCSC(=O)C(C)C)O2)c(=O)[nH]c1=O` (centres undefined), for which the 50% effective concentration (EC50) in data set [1] was 0.52 µM; in data set [4], 0.048 µM; in [6], 0.046 µM. Also, the values for the Selectivity index in data set [2] and in data set [3] were more than 200 and more than 17, respectively. Besides, the results for the half-life in data set [9] and in data set [10] were 0.75 h and 9 h, respectively. The 50% cytotoxic concentration (CC50) in [5], in data set [7] and in data set [8] was more than 10 µM throughout.
`CC(=O)SCCOP(=O)(O)OCC1OC(n2cc(C)c(=O)[nH]c2=O)CC1N=[N+]=[N-]` (centres undefined): the half-life in data set [9] was less than 0.0833 h; in data set [10], 8.9 h.
Consider `Cc1cn(C2CC(N=[N+]=[N-])C(COP(=O)(OCCSC(=O)c3ccccc3)OCCSC(=O)c3ccccc3)O2)c(=O)[nH]c1=O` (centres undefined), for which the EC50 in [1] is 0.32 µM; in data set [4], 0.076 µM; in data set [6], 0.125 µM. In addition, the Selectivity index is more than 8 in data set [2] and more than 4 in data set [3]. Also, the CC50 in data set [5], in data set [7] and in data set [8] was more than 1 µM throughout.
Take `Cc1cn(C2CC(N=[N+]=[N-])C(COP(=O)(OCCSC(=O)C(C)(C)C)OCCSC(=O)C(C)(C)C)O2)c(=O)[nH]c1=O` (centres undefined): the EC50 was determined as 0.45 µM in [1], 0.81 µM in [4] and 0.015 µM in data set [6]. In addition, the Selectivity index in data set [2] was more than 670; in [3], more than 22. For the same compound, the figures for the half-life in data set [9] and in data set [10] were 1.05 h and 103 h, respectively. Besides, the CC50 in [5], in [7] and in data set [8] was more than 10 µM in each case.
In [9], `Cc1cn([C@H]2C[C@H](N=[N+]=[N-])[C@@H](COP(=O)(O)O)O2)c(=O)[nH]c1=O` [AZIDOTHYMIDINE MONOPHOSPHATE] gave a T1/2 of 4 h and a half-life of 4 h. For the same compound, in data set [10], the T1/2 was 72 h and 67 h; the half-life is 50 h.
As for `Cc1cn(C2CC(N=[N+]=[N-])C(COP(=O)(O)OCCS)O2)c(=O)[nH]c1=O` (centres undefined), the half-life in data set [11] is 9 h; in [12], 10.5 h; in [13], 2.3 h.
Regarding `Cc1cn(C2CC(N=[N+]=[N-])C(COP(=O)(O)OCCSC(=O)C(C)C)O2)c(=O)[nH]c1=O` (centres undefined), the half-life in data set [9] is 7.1 h; in [10], 12.3 h.
